Source: ChEMBL document CHEMBL3779798, “Novel seleno- and thio-urea derivatives with potent in vitro activities against several cancer cell lines” (Eur J Med Chem, 2016)
The source made the active and inactive calls. No cut-off for these calls is given here.

Legend:
HT-29 [1] = experiment: Anticancer activity against human HT-29 cells assessed as inhibition of cell growth after 48 hrs by MTT assay; type: functional, cell-based; conditions: HT-29, 48 h
Outline: (§1)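 MTT assay at 3,000 cells/well. Cells treated with DMSO or seven concentrations from 0.5 to 50 µM for 24, 48 or 72 h. MTT added 3 h before the end point; formazan dissolved in DMSO and read at 570 and 630 nm. IC50 is the concentration giving 50% growth inhibition. Media: PANC-1, BxPC3 and 1205Lu in DMEM; DU145 and A549 in RPMI 1640; HT29, HCT116 and RKO in McCoy's 5A, all with 10% FBS and pen/strep, at 37 °C and 5% CO2.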

HCT-116 [2] = experiment: Induction of apoptosis in human HCT116 cells assessed as necrotic cells at 5 uM after 24 hrs by caspase3/7 reagent based flow cytometry (reference value: 4.14%); type: functional
HCT-116 [3] = experiment: Induction of apoptosis in human HCT116 cells assessed as early apoptotic cells at 1 uM after 24 hrs by caspase3/7 reagent based flow cytometry (reference value: 5.18%); type: functional
HCT-116 [4] = experiment: Induction of apoptosis in human HCT116 cells assessed as necrotic cells at 1 uM after 24 hrs by caspase3/7 reagent based flow cytometry (reference value: 4.14%); type: functional
HCT-116 [5] = experiment: Induction of apoptosis in human HCT116 cells assessed as early apoptotic cells at 2.5 uM after 24 hrs by annexin-V staining based flow cytometry analysis (reference value: 7.84%); type: functional
HCT-116 [6] = experiment: Induction of apoptosis in human HCT116 cells assessed as early apoptotic cells at 2.5 uM after 24 hrs by caspase3/7 reagent based flow cytometry (reference value: 5.18%); type: functional
HCT-116 [7] = experiment: Induction of apoptosis in human HCT116 cells assessed as late apoptotic cells after 24 hrs by annexin-V staining based flow cytometry analysis; type: functional, cell-based
HCT-116 [8] = experiment: Induction of apoptosis in human HCT116 cells assessed as necrotic cells at 5 uM after 24 hrs by annexin-V staining based flow cytometry analysis (reference value: 0.72%); type: functional
[9] = Anticancer activity against human 1205 Lu cells assessed as inhibition of cell growth after 72 hrs by MTT assay; type: functional, cell-based; outline: as §1
RKO [10] = experiment: Anticancer activity against human RKO cells assessed as inhibition of cell growth after 48 hrs by MTT assay; type: functional, cell-based; outline: as §1
A549 = experiment: Anticancer activity against human A549 cells assessed as inhibition of cell growth after 24 hrs by MTT assay; type: functional, cell-based; conditions: A549, 24 h; outline: as §1
[11] = Anticancer activity against human DU145 cells assessed as inhibition of cell growth after 24 hrs by MTT assay; type: functional, cell-based; conditions: DU-145, 24 h; outline: as §1
HCT-116 [12] = experiment: Induction of apoptosis in human HCT116 cells assessed as necrotic cells at 1 uM after 24 hrs by annexin-V staining based flow cytometry analysis (reference value: 0.72%); type: functional
[13] = Induction of cell death in human HCT116 cells at 5 uM after 24 hrs by calcein-AM and ethidium homodimer-1 staining based flow cytometry analysis (reference value: 1.1%); type: functional, HCT-116
HCT-116 [14] = experiment: Induction of apoptosis in human HCT116 cells assessed as viable cells at 5 uM after 24 hrs by annexin-V staining based flow cytometry analysis (reference value: 90.38%); type: functional; conditions: HCT-116, 24 h, read-out: Activity
HCT-116 [15] = experiment: Induction of apoptosis in human HCT116 cells assessed as late apoptotic cells at 1 uM after 24 hrs by annexin-V staining based flow cytometry analysis (reference value: 1.06%); type: functional
[16] = Anticancer activity against human HCT116 cells assessed as inhibition of cell growth after 48 hrs by MTT assay; type: functional, cell-based; conditions: HCT-116, 48 h; outline: as §1
HCT-116 [17] = experiment: Decrease in whole PARP level in human HCT116 cells at 0.5 to 5 uM after 24 hrs by western blot analysis; type: functional, cell-based
Outline: (§2)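 HCT116 cells (6 × 10^5/well) treated for 24 h. Whole-cell lysates made in RIPA buffer with phosphatase and protease inhibitors and PMSF, cleared at 15,000 g, resolved by SDS-PAGE and transferred to PVDF. Blots probed overnight in the cold with primary antibodies, then peroxidase-linked secondaries, and detected by ECL; β-actin antibody used.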

[18] = Anticancer activity against human BxPC3 cells assessed as inhibition of cell growth after 72 hrs by MTT assay; type: functional, cell-based; conditions: BXPC-3, 72 h; outline: as §1
HCT-116 [19] = experiment: Induction of apoptosis in human HCT116 cells assessed as late apoptotic cells at 5 uM after 24 hrs by caspase3/7 reagent based flow cytometry (reference value: 2.28%); type: functional
HCT-116 [20] = experiment: Induction of apoptosis in human HCT116 cells assessed as necrotic cells at 2.5 uM after 24 hrs by caspase3/7 reagent based flow cytometry (reference value: 4.14%); type: functional
RKO [21] = experiment: Potency index, ratio IC50 of 5-FU to IC50 of compound for anticancer activity against human RKO cells; type: functional
Outline: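 Colon lines (McCoy's 5A, 10% FBS, penicillin/streptomycin, 37 °C, 5% CO2) seeded at 3,000 cells/well and exposed 24, 48 or 72 h to DMSO or seven concentrations across 0.5–50 µM. MTT added 3 h before end; formazan dissolved in DMSO, absorbance read at 570 and 630 nm. IC50 (50% growth inhibition) from curve fitting; index is the 5-FU IC50 divided by the compound IC50.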

[22] = Anticancer activity against human BxPC3 cells assessed as inhibition of cell growth after 24 hrs by MTT assay; type: functional, cell-based; conditions: BXPC-3, 24 h; outline: as §1
HT-29 [23] = experiment: Anticancer activity against human HT-29 cells assessed as inhibition of cell growth after 72 hrs by MTT assay; type: functional, cell-based; conditions: HT-29, 72 h; outline: as §1
HCT-116 [24] = experiment: Induction of apoptosis in human HCT116 cells assessed as viable cells at 2.5 uM after 24 hrs by annexin-V staining based flow cytometry analysis (reference value: 90.38%); type: functional; conditions: HCT-116, 24 h, read-out: Activity
[25] = Anticancer activity against human PANC1 cells assessed as inhibition of cell growth after 24 hrs by MTT assay; type: functional, cell-based; conditions: PANC-1, 24 h; outline: as §1
HCT-116 [26] = experiment: Decrease in number of viable cells in human HCT116 cells at 2.5 uM after 24 hrs by calcein-AM and ethidium homodimer-1 staining based flow cytometry analysis (reference value: 94.9%); type: functional
RKO [27] = experiment: Anticancer activity against human RKO cells assessed as inhibition of cell growth after 24 hrs by MTT assay; type: functional, cell-based; outline: as §1
HCT-116 [28] = experiment: Induction of apoptosis in human HCT116 cells assessed as viable cells at 2.5 uM after 24 hrs by caspase3/7 reagent based flow cytometry (reference value: 88.4%); type: functional; conditions: HCT-116, 24 h, read-out: Activity
HCT-116 [29] = experiment: Induction of apoptosis in human HCT116 cells assessed as late apoptotic cells at 5 uM after 24 hrs by annexin-V staining based flow cytometry analysis (reference value: 1.06%); type: functional
HCT-116 [30] = experiment: Decrease in pro-caspase3 level in human HCT116 cells at 0.5 to 5 uM after 24 hrs by western blot analysis; type: functional, cell-based; outline: as §2
HCT-116 [31] = experiment: Induction of apoptosis in human HCT116 cells assessed as early apoptotic cells at 5 uM after 24 hrs by caspase3/7 reagent based flow cytometry (reference value: 5.18%); type: functional
HCT-116 [32] = experiment: Induction of apoptosis in human HCT116 cells assessed as early apoptotic cells after 24 hrs by annexin-V staining based flow cytometry analysis; type: functional, cell-based

**Q.** Which IC50 (HT-29 [1]) does the source give for `Br.Br.N=C(N)[Se]Cc1nc2ccccc2nc1C[Se]C(=N)N` here?
**A.** The IC50 was 4.1 µM.

**Q.** What about the Activity (HCT-116 [2]) of the same molecule?
**A.** The Activity was 5.96%.

**Q.** What about the Activity (HCT-116 [3]) of the same molecule?
**A.** Its Activity is 7.18%.

**Q.** And the Activity (HCT-116 [4])?
**A.** Its Activity is 3.18%.

**Q.** And the Activity (HCT-116 [5])?
**A.** The Activity was 21.6%.

**Q.** What about the Activity (HCT-116 [6]) of the same molecule?
**A.** Its Activity is 6.48%.

**Q.** And the Activity (HCT-116 [7])?
**A.** The Activity was “Dose-dependent effect”.

**Q.** And the Activity (HCT-116 [8])?
**A.** Its Activity is 0.68%.

**Q.** And the IC50 [9]?
**A.** The IC50 was 2.2 µM.

**Q.** What about the IC50 (RKO [10]) of the same molecule?
**A.** The IC50 was 1.9 µM.

**Q.** And the IC50 (A549)?
**A.** The IC50 was 3 µM.

**Q.** And the IC50 [11]?
**A.** Its IC50 is 2.3 µM.

**Q.** What about the Activity (HCT-116 [12]) of the same molecule?
**A.** The Activity was 0.2%.

**Q.** What about the Activity [13] of the same molecule?
**A.** The Activity was 19.3%.

**Q.** What about the viability at 5 µM (HCT-116 [14]) of the same molecule?
**A.** Its viability at 5 µM is 24.6%.

**Q.** What about the Activity (HCT-116 [15]) of the same molecule?
**A.** The Activity was 2.28%.

**Q.** What about the IC50 [16] of the same molecule?
**A.** The IC50 was 0.7 µM.

**Q.** And the Activity (HCT-116 [17])?
**A.** The Activity was “Active”.

**Q.** And the IC50 [18]?
**A.** The IC50 was 2.2 µM.

**Q.** What about the Activity (HCT-116 [19]) of the same molecule?
**A.** Its Activity is 50.26%.

**Q.** What about the Activity (HCT-116 [20]) of the same molecule?
**A.** The Activity was 2.78%.

**Q.** And the “Ratio IC50” value (RKO [21])?
**A.** The value was over 50.

**Q.** And the IC50 [22]?
**A.** The IC50 was 3.6 µM.

**Q.** What about the IC50 (HT-29 [23]) of the same molecule?
**A.** Its IC50 is 2.2 µM.

**Q.** What about the viability at 2.5 µM (HCT-116 [24]) of the same molecule?
**A.** Its viability at 2.5 µM is 66.2%.

**Q.** What about the IC50 [25] of the same molecule?
**A.** The IC50 was 6.6 µM.

**Q.** And the Activity (HCT-116 [26])?
**A.** Its Activity is 92.2%.

**Q.** And the IC50 (RKO [27])?
**A.** The IC50 was 3.8 µM.

**Q.** And the viability at 2.5 µM (HCT-116 [28])?
**A.** Its viability at 2.5 µM is 85%.

**Q.** And the Activity (HCT-116 [29])?
**A.** Its Activity is 35.68%.

**Q.** And the Activity (HCT-116 [30])?
**A.** The Activity was “Active”.

**Q.** And the Activity (HCT-116 [31])?
**A.** Its Activity is 27.66%.

**Q.** And the Activity (HCT-116 [32])?
**A.** The Activity was “Dose-dependent effect”.
